Assay results pooled from the literature.
Lines come from different studies, so protocols differ.
LCK: Tyrosine-protein kinase Lck (LCK, Homo sapiens, UniProt P06239)
LCK phosphorylated: Tyrosine-protein kinase Lck, phosphorylated (LCK, Homo sapiens, UniProt P06239)

For `FC(F)(F)Oc1cccc(-c2cnc3ccc(-c4ccncc4)nn23)c1`, the activity vs control was 25% (LCK; enzyme activity, inhibitor, radiometric; 5 µM).
`COc1cc(/C=C/C(=O)CC(=O)/C=C/c2ccc(O)c(OC)c2)ccc1O` has an activity vs control of 80% (LCK; enzyme activity, inhibitor; 1 µM).
For `CN(c1nccc(-c2cnn3ncccc23)n1)C1CC1`, the remaining signal was 98% (LCK; cell-free assay; 1 µM).
For `Cc1cc(NC(=O)c2cccc3cc(-c4cccc5[nH]nc(N)c45)ccc23)ccc1F`, the activity vs control was 90% (LCK; enzyme activity, inhibitor; 0.1 µM).
The inhibition of `CNCc1ccc(-c2cc(-c3nc(-c4ccc(S(=O)(=O)C(C)C)cc4)cnc3N)on2)cc1` is reported as 42% (LCK; enzyme activity, inhibitor; 0.4 µM).
`CSc1cccnc1N1CCN(Cc2nc3ccccc3[nH]2)CC1` gave a remaining binding of 100% (LCK; binding, competition with immobilised ligand; 1 µM).
`N[C@H]1CCN(c2nccc(-c3cnn4ncccc34)n2)C1` gave a remaining signal of 90% (LCK; cell-free assay; 1 µM).
The remaining binding of `CCS(=O)(=O)c1cc2cc(C[C@](O)(CC(C)(C)c3ccc(F)cc3C(N)=O)C(F)(F)F)[nH]c2cn1` is reported as 100% (LCK; cell-free assay, competition with immobilised ligand; 1 µM).
`Cc1ccc(C(=O)NCc2ccsc2)cc1C#Cc1cn(C(C)C)c2ncnc(N)c12` has an activity vs control of 2% (LCK phosphorylated; enzyme activity, inhibitor; 1 µM).
`CC/C(=N\NC(=O)NCc1cccc(O)c1)c1ccc(O)c(C)c1O` gave an inhibition of 2% (LCK; enzyme activity, inhibitor; 0.1 µM).
`O=C(O)c1cc(-c2ccc(C3CCNCC3)cc2)c2ccc(-c3ccc(C(F)(F)F)cc3)cc2c1` has a remaining binding of 100% (LCK; cell-free assay, competition with immobilised ligand; 1 µM).
`O=C1c2ccccc2-c2n[nH]c3cccc1c23` has an activity vs control of 97.1% (LCK; enzyme activity, inhibitor; 0.5 µM).
With `CNC(=O)c1cc2c(Oc3ccc(NC(=O)C4(C(=O)Nc5ccc(F)cc5)CC4)cc3)ccnc2cc1OC` the inhibition was 97% (LCK phosphorylated; enzyme activity, inhibitor, radiometric; 1 µM).
`c1nc2c(Nc3ccc4c(c3)OCCO4)nc(Nc3ccc4c(c3)OCCO4)nc2[nH]1` has an activity vs control of 2.1% (LCK; enzyme activity, inhibitor; 10 µM).
`C[C@H](NC(=O)c1cnc2n1[C@](C)(Cc1ccc(C#N)cc1)C(=O)N2c1cc(Cl)c(F)c(Cl)c1)C(=O)NC1(c2ccccn2)CC1` has a remaining binding of 100% (LCK; cell-free assay, competition with immobilised ligand; 1 µM).
The activity vs control of `CC(C)(C)n1nc(Cc2cccc3ccccc23)c2c(N)ncnc21` is reported as 80.4% (LCK; enzyme activity, inhibitor; 0.5 µM).
`CS(=O)(=O)N1CCCC(NC(=O)[C@H](CCC2CCCCC2)NC(=O)c2ccc(CNc3ncnc4c3nnn4-c3ccccc3)cc2)C1` (stereo partly shown) has a remaining binding of 100% (LCK; cell-free assay, competition with immobilised ligand; 0.1 µM).
With `CNc1cccc2cc(C(=O)Nc3ccc(C(=O)O)cc3)c(=O)[nH]c12` the inhibition was 0.91% (LCK; enzyme activity, inhibitor; 10 µM).
The inhibition of `Cc1ccc(Nc2nccc(N(C)c3ccc4c(C)n(C)nc4c3)n2)cc1S(N)(=O)=O` is reported as 59% (LCK; enzyme activity, inhibitor; 0.3 µM).
The remaining binding of `CNC(=O)Nc1ccc2c(c1)[C@@]1(CC2)OC(=O)N(CC(=O)N(Cc2ccc(F)cc2)[C@@H](C)C(F)(F)F)C1=O` is reported as 86% (LCK; cell-free assay, competition with immobilised ligand; 1 µM).
`CN(C)C1CCN(CC#Cc2nn(C3CCCC3)c3nc(NCc4ccccc4)ncc23)C1` (stereo not shown) gave an inhibition of 31% (LCK; enzyme activity, inhibitor, FRET; 1 µM).
For `C=CC(=O)Nc1cc(Nc2nccc(Nc3cc(Cl)c(F)cc3C(C)(C)O)n2)c(OC)cc1N1CC[C@@H](N(C)C)C1`, the inhibition was 37% (LCK; enzyme activity, inhibitor; 1 µM).
With `NS(=O)(=O)c1cc(NC(=O)Cc2ccccc2)ccc1Oc1cccc(Cl)c1` the remaining binding was 70% (LCK; cell-free assay, competition with immobilised ligand; 1 µM).
The inhibition of `CCOc1cc(-c2nncn2C)ccc1Nc1ncc2cc(C)nc(NCC(C)(C)C)c2n1` is reported as < 15% (LCK; enzyme activity, inhibitor, FRET; 1 µM).
`COc1cc2ncnc(Nc3ccc(Oc4ccccc4)c(C)c3C)c2cc1OC` gave an inhibition of 83% (LCK; enzyme activity, inhibitor; 1 µM).
